Measured values: ChEMBL document CHEMBL5724801, “EUbOPEN Chemogenomics Library - Multiplex” (2024)
Several values for one entry are separate records, joined by “and”; a condition that tells them apart may be missing. Equal values may be shown once.

Test system: HEK-293T
Experiment: Multiplex assay against HEK293T
Format: toxicity, cell-based
Conditions: human
Outline: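 Tubulin, mitochondrial-mass and membrane-permeability phenotypes are per cents of healthy-nucleus cells. Cells were gated by CellPathfinder machine learning into Hoechst high-intensity objects or normal cells, normal cells into healthy, pyknosed or fragmented nuclei, and pyknosed cells into mitotic or apoptotic. Before that, live cells stained at seeding with Hoechst33342, BioTracker Green Microtubule Cytoskeleton Dye, MitoTracker Red and Annexin V Alexa Fluor 680 were imaged on a CQ1 microscope at 37°C and 5% CO2 after compound addition.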

[1] = 12 h, 1 µM, compound concentration 1 uM
[2] = 12 h, 10 µM, compound concentration 10 uM
[3] = 24 h, 1 µM, compound concentration 1 uM
[4] = 24 h, 10 µM, compound concentration 10 uM
[5] = 48 h, 1 µM, compound concentration 1 uM
[6] = 48 h, 10 µM, compound concentration 10 uM

In the case of `S=c1[nH]nc(-c2cccs2)n1-c1ccccc1`, the “Population Apoptotic (%)” value [1] is reported as 14.62% and 11.2%, the “Population Fragmented Nuclei (%)” value [1] is reported as 2.05% and 4.52% and the “Population Hoechst High Intensity Objects (%)” value [1] is reported as 1.01% and 0%. The “Population Membrane Permeable-Phenotype (%)” value [1] was 0% and 4.35%, the “Population Mitochondria Different-Phenotype (%)” value [1] was 35.03% and 21.74% and the “Population Mitotic Cells (%)” value [1] was 85.38% and 88.8%. The “Population Normal (%)” value [1] was 98.99% and 100%, the “Population Pyknosed Nuclei (%)” value [1] was 44.37% and 80.65% and the “Total Cell Count” value [1] was 296 and 155. For the same compound, the “Population Apoptotic (%)” value [2] was 8.82% and 18.42%, the “Population Fragmented Nuclei (%)” value [2] was 0.89% and 2.82% and the “Population Hoechst High Intensity Objects (%)” value [2] was 0%. For the same compound, the “Population Membrane Permeable-Phenotype (%)” value [2] was 0%, the “Population Mitotic Cells (%)” value [2] was 91.18% and 81.58% and the “Population Normal (%)” value [2] was 100%. For the same compound, the “Population Pyknosed Nuclei (%)” value [2] was 40.24% and 80.28%, the “Population Tubulin-Different-Phenotype (%)” value [2] was 9.05% and 25% and the “Total Cell Count” value [2] was 338 and 142. For the same compound, the “Population Apoptotic (%)” value [3] was 11.36% and 17.16%, the “Population Fragmented Nuclei (%)” value [3] was 1.73% and 2.2% and the “Population Hoechst High Intensity Objects (%)” value [3] was 0.76% and 0%. The “Population Membrane Permeable-Phenotype (%)” value [3] was 0.26% and 2.27%, the “Population Mitochondria Different-Phenotype (%)” value [3] was 13.46% and 15.91% and the “Population Mitotic Cells (%)” value [3] was 88.64% and 82.84%. The “Population Normal (%)” value [3] was 99.24% and 100%, the “Population Pyknosed Nuclei (%)” value [3] was 25.38% and 73.63% and the “Population Tubulin-Different-Phenotype (%)” value [3] was 8.97% and 6.82%. The “Total Cell Count” value [3] was 524 and 182, the “Population Apoptotic (%)” value [4] was 17.95% and 22% and the “Population Fragmented Nuclei (%)” value [4] was 1.78% and 2.9%. For the same compound, the “Population Hoechst High Intensity Objects (%)” value [4] was 0%, the “Population Membrane Permeable-Phenotype (%)” value [4] was 0.53% and 0% and the “Population Mitochondria Different-Phenotype (%)” value [4] was 11.35% and 2.94%. For the same compound, the “Population Mitotic Cells (%)” value [4] was 82.05% and 78%, the “Population Normal (%)” value [4] was 100% and the “Population Tubulin-Different-Phenotype (%)” value [4] was 9.76% and 8.82%. For the same compound, the “Population Fragmented Nuclei (%)” value [5] was 2.52% and 0.96%, the “Population Healthy Nuclei (%)” value [5] was 87.46% and 66.83% and the “Population Hoechst High Intensity Objects (%)” value [5] was 0.07% and 0%. The “Population Membrane Permeable-Phenotype (%)” value [5] was 4.24% and 5.04%, the “Population Mitochondria Different-Phenotype (%)” value [5] was 13.4% and 16.55% and the “Population Mitotic Cells (%)” value [5] was 94.07% and 77.61%. The “Population Normal (%)” value [5] was 99.93% and 100%, the “Population Apoptotic (%)” value [6] was 10.32% and 16.67% and the “Population Fragmented Nuclei (%)” value [6] was 2.79% and 3.68%. For the same compound, the “Population Healthy Nuclei (%)” value [6] was 86.89% and 63.19%, the “Population Hoechst High Intensity Objects (%)” value [6] was 0% and the “Population Membrane Permeable-Phenotype (%)” value [6] was 5.38% and 1.94%. The “Population Mitochondria Different-Phenotype (%)” value [6] was 11.04% and 20.39%, the “Population Mitotic Cells (%)” value [6] was 89.68% and 83.33% and the “Population Normal (%)” value [6] was 100%.

With `Cl.Cl.N#Cc1ccc(O[C@@H]2c3ccccc3C[C@H]2N2CCC[C@@H](N)C2)c(Cl)c1` the “Population Apoptotic (%)” value [1] was 8.75% and 10.31%, the “Population Fragmented Nuclei (%)” value [1] was 2.35% and 6.14% and the “Population Hoechst High Intensity Objects (%)” value [1] was 0%. The “Population Membrane Permeable-Phenotype (%)” value [1] was 1.16% and 0%, the “Population Mitochondria Different-Phenotype (%)” value [1] was 36.63% and 30% and the “Population Mitotic Cells (%)” value [1] was 91.25% and 89.69%. For the same compound, the “Population Normal (%)” value [1] was 100%, the “Population Pyknosed Nuclei (%)” value [1] was 47.06% and 85.09% and the “Population Tubulin-Different-Phenotype (%)” value [1] was 26.16% and 50%. For the same compound, the “Total Cell Count” value [1] was 340 and 114, the “Population Apoptotic (%)” value [2] was 22.15% and 32.8% and the “Population Fragmented Nuclei (%)” value [2] was 4.33% and 4.76%. For the same compound, the “Population Healthy Nuclei (%)” value [2] was 27.27% and 10.2%, the “Population Hoechst High Intensity Objects (%)” value [2] was 0.86% and 0% and the “Population Membrane Permeable-Phenotype (%)” value [2] was 0% and 13.33%. For the same compound, the “Population Mitochondria Different-Phenotype (%)” value [2] was 28.57% and 33.33%, the “Population Mitotic Cells (%)” value [2] was 77.85% and 67.2% and the “Population Normal (%)” value [2] was 99.14% and 100%. For the same compound, the “Population Pyknosed Nuclei (%)” value [2] was 68.4% and 85.03%, the “Population Tubulin-Different-Phenotype (%)” value [2] was 71.43% and 93.33% and the “Total Cell Count” value [2] was 233 and 147. The “Population Apoptotic (%)” value [3] was 26.62% and 47.67%, the “Population Fragmented Nuclei (%)” value [3] was 1.19% and 8.11% and the “Population Hoechst High Intensity Objects (%)” value [3] was 0.2% and 0%. For the same compound, the “Population Membrane Permeable-Phenotype (%)” value [3] was 2.03% and 0%, the “Population Mitochondria Different-Phenotype (%)” value [3] was 30.14% and 50% and the “Population Mitotic Cells (%)” value [3] was 73.38% and 52.33%. For the same compound, the “Population Normal (%)” value [3] was 99.8% and 100%, the “Population Pyknosed Nuclei (%)” value [3] was 30.5% and 77.48% and the “Population Tubulin-Different-Phenotype (%)” value [3] was 42.9% and 56.25%. The “Population Apoptotic (%)” value [4] was 63.58% and 76.03%, the “Population Fragmented Nuclei (%)” value [4] was 3.91% and 5.04% and the “Population Hoechst High Intensity Objects (%)” value [4] was 1.16% and 0%. For the same compound, the “Population Membrane Permeable-Phenotype (%)” value [4] was 1.05% and 9.09%, the “Population Mitochondria Different-Phenotype (%)” value [4] was 72.63% and 63.64% and the “Population Mitotic Cells (%)” value [4] was 36.42% and 23.97%. The “Population Normal (%)” value [4] was 98.84% and 100%, the “Population Pyknosed Nuclei (%)” value [4] was 58.98% and 87.05% and the “Population Tubulin-Different-Phenotype (%)” value [4] was 93.68% and 90.91%. The “Total Cell Count” value [4] was 259 and 139, the “Population Fragmented Nuclei (%)” value [5] was 2.55% and 7.63% and the “Population Healthy Nuclei (%)” value [5] was 83.85% and 39.83%. For the same compound, the “Population Hoechst High Intensity Objects (%)” value [5] was 0.11% and 0%, the “Population Membrane Permeable-Phenotype (%)” value [5] was 7.35% and 0% and the “Population Mitochondria Different-Phenotype (%)” value [5] was 44.61% and 70.21%. The “Population Mitotic Cells (%)” value [5] was 90.62% and 66.13%, the “Population Normal (%)” value [5] was 99.89% and 100% and the “Population Apoptotic (%)” value [6] was 63.04% and 79.59%. The “Population Fragmented Nuclei (%)” value [6] was 2.57% and 5.97%, the “Population Healthy Nuclei (%)” value [6] was 58% and 20.9% and the “Population Hoechst High Intensity Objects (%)” value [6] was 1.69% and 0.74%. The “Population Membrane Permeable-Phenotype (%)” value [6] was 1.48% and 7.14%, the “Population Mitochondria Different-Phenotype (%)” value [6] was 95.07% and 92.86% and the “Population Mitotic Cells (%)” value [6] was 36.96% and 20.41%. For the same compound, the “Population Normal (%)” value [6] was 98.31% and 99.26%, the “Population Pyknosed Nuclei (%)” value [6] was 39.43% and 73.13% and the “Population Tubulin-Different-Phenotype (%)” value [6] was 30.05% and 89.29%. The “Total Cell Count” value [6] was 356 and 135.

For `COc1cc2ncnc(Nc3ccc(Oc4ccccc4)cc3C)c2cc1OC.Cl`, the “Population Apoptotic (%)” value [1] was 9.24% and 8.93%, the “Population Fragmented Nuclei (%)” value [1] was 2.79% and 1.37% and the “Population Healthy Nuclei (%)” value [1] was 50.51% and 21.92%. The “Population Hoechst High Intensity Objects (%)” value [1] was 0%, the “Population Membrane Permeable-Phenotype (%)” value [1] was 1.51% and 0% and the “Population Mitochondria Different-Phenotype (%)” value [1] was 24.62% and 9.38%. The “Population Mitotic Cells (%)” value [1] was 90.76% and 91.07%, the “Population Normal (%)” value [1] was 100% and the “Population Pyknosed Nuclei (%)” value [1] was 46.7% and 76.71%. For the same compound, the “Population Tubulin-Different-Phenotype (%)” value [1] was 6.53% and 18.75%, the “Total Cell Count” value [1] was 394 and 146 and the “Population Apoptotic (%)” value [2] was 10.53% and 18.75%. For the same compound, the “Population Fragmented Nuclei (%)” value [2] was 1.92% and 2.05%, the “Population Hoechst High Intensity Objects (%)” value [2] was 0% and the “Population Membrane Permeable-Phenotype (%)” value [2] was 0.6% and 0%. For the same compound, the “Population Mitochondria Different-Phenotype (%)” value [2] was 17.86% and 20%, the “Population Mitotic Cells (%)” value [2] was 89.47% and 81.25% and the “Population Normal (%)” value [2] was 100%. For the same compound, the “Population Pyknosed Nuclei (%)” value [2] was 52.05% and 87.67%, the “Total Cell Count” value [2] was 365 and 146 and the “Population Apoptotic (%)” value [3] was 18.7% and 16.84%. The “Population Fragmented Nuclei (%)” value [3] was 0.78% and 1.86%, the “Population Healthy Nuclei (%)” value [3] was 80.12% and 39.13% and the “Population Hoechst High Intensity Objects (%)” value [3] was 0%. The “Population Membrane Permeable-Phenotype (%)” value [3] was 2.13% and 1.59%, the “Population Mitochondria Different-Phenotype (%)” value [3] was 8.53% and 7.94% and the “Population Mitotic Cells (%)” value [3] was 81.3% and 83.16%. The “Population Normal (%)” value [3] was 100%, the “Population Tubulin-Different-Phenotype (%)” value [3] was 10.85% and 3.17% and the “Population Apoptotic (%)” value [4] was 30.37% and 35.11%. For the same compound, the “Population Fragmented Nuclei (%)” value [4] was 2.24% and 2.6%, the “Population Hoechst High Intensity Objects (%)” value [4] was 0.22% and 0% and the “Population Membrane Permeable-Phenotype (%)” value [4] was 0.66% and 0%. The “Population Mitochondria Different-Phenotype (%)” value [4] was 13.58% and 21.05%, the “Population Mitotic Cells (%)” value [4] was 69.63% and 64.89% and the “Population Normal (%)” value [4] was 99.78% and 100%. For the same compound, the “Population Pyknosed Nuclei (%)” value [4] was 30.2% and 85.06%, the “Total Cell Count” value [4] was 448 and 154 and the “Population Fragmented Nuclei (%)” value [5] was 2.53% and 2.04%. The “Population Healthy Nuclei (%)” value [5] was 85.42% and 68.88%, the “Population Hoechst High Intensity Objects (%)” value [5] was 0.14% and 0% and the “Population Membrane Permeable-Phenotype (%)” value [5] was 4.9% and 2.96%. For the same compound, the “Population Mitochondria Different-Phenotype (%)” value [5] was 14.29% and 17.78%, the “Population Mitotic Cells (%)” value [5] was 92.22% and 73.68% and the “Population Normal (%)” value [5] was 99.86% and 100%. The “Population Pyknosed Nuclei (%)” value [5] was 12.06% and 29.08%, the “Population Apoptotic (%)” value [6] was 20.37% and 26.73% and the “Population Fragmented Nuclei (%)” value [6] was 1.69% and 2.03%. The “Population Healthy Nuclei (%)” value [6] was 77.27% and 46.7%, the “Population Hoechst High Intensity Objects (%)” value [6] was 0% and the “Population Membrane Permeable-Phenotype (%)” value [6] was 2.35% and 1.09%. The “Population Mitochondria Different-Phenotype (%)” value [6] was 53.61% and 47.83%, the “Population Mitotic Cells (%)” value [6] was 79.63% and 73.27% and the “Population Normal (%)” value [6] was 100%. For the same compound, the “Population Pyknosed Nuclei (%)” value [6] was 21.04% and 51.27%.
